Assay results published in ChEMBL document CHEMBL1143766, “Mono- and disalicylic acid derivatives: PTP1B inhibitors as potential anti-obesity drugs” (Bioorg Med Chem, 2007).

Legend:
[1] = target: T1, Tyrosine-protein phosphatase non-receptor type 1 (Homo sapiens, UniProt P18031); assay: Inhibition of PTP1B
T1 sequence (P18031 whole entry): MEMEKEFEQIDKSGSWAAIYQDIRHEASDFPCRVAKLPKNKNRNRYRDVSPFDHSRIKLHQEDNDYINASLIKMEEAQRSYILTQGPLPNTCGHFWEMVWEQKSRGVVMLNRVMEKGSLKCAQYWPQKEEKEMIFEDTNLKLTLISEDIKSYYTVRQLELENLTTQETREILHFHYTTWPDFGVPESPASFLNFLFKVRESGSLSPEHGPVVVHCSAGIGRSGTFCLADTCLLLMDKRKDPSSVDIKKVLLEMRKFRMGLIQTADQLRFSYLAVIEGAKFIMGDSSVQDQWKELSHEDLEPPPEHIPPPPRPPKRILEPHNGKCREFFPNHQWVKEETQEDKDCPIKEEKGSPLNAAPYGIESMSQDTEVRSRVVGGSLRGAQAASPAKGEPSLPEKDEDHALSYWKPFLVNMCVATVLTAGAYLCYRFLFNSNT
Procedure, shortened: (§1)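 Enzymes expressed in E. coli and purified: native PTP1B at 2.1 µg/mL, SHP-1 catalytic domain at 5 µg/mL. Buffer 100 mM Hepes, 5 mM EDTA, pH 7.0, 37 °C. Enzyme preincubated 10 min with inhibitor in DMSO, then 2 mM pNPP (final) added. Reaction 3 min, quenched with NaOH, p-nitrophenol read at 405 nm. IC50 taken over a range of inhibitor concentrations.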

[2] = system: Mus musculus; assay: Effect on total cholesterol in HFD-fed C57BL/6J Jms Slc DIO mouse plasma at 5 g/kg of diet after 28 days; format: functional
Procedure, shortened: (§2)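 DIO mice (HFD 8 weeks, then drug in powdered HFD at 5 g/kg diet for 4 weeks) fasted 8 h at the end. Secobarbital 40 mg/kg ip, cardiac-puncture blood into EDTA, plasma spun at 5000g, 10 min, 4 °C and frozen. Enzymatic colour kits, 37 °C. Glucose: 5 min, A505. TG and cholesterol: 5 min, A600. NEFA: 20 min, A550. Means ± SEM, n = 8–9.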

[3] = system: Mus musculus; assay: Effect on liver weight in HFD-fed C57BL/6J Jms Slc DIO mouse at 5 g/kg of diet after 28 days; format: functional
Procedure, shortened: (§3)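 Male C57BL/6J Jms Slc mice (4 weeks old, 17–19 g), acclimatized 1 week on LFD, then HFD for 8 weeks to induce obesity. Next 4 weeks on powdered HFD with compound kneaded in at 5 g/kg diet (0.5% w/w), dissolved with 2 equiv NaOH in water. Vehicle diet was kneaded with the same volume of water. n = 9/group, LFD lean control n = 8. Body weight recorded every other day. Means ± SEM.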

[4] = system: Mus musculus; assay: Effect on triglyceride level in HFD-fed C57BL/6J Jms Slc DIO mouse plasma at 5 g/kg of diet after 28 days; format: functional; procedure, shortened: as §2
[5] = system: Mus musculus; assay: Effect on glucose level in HFD-fed C57BL/6J Jms Slc DIO mouse plasma at 5 g/kg of diet after 28 days; format: functional; procedure, shortened: as §2
[6] = system: Mus musculus; assay: Effect on nonesterified fatty acid level in HFD-fed C57BL/6J Jms Slc DIO mouse plasma at 5 g/kg of diet after 28 days; format: functional; procedure, shortened: as §2
[7] = target: T2, Tyrosine-protein phosphatase non-receptor type 2 (Homo sapiens, UniProt P17706); assay: Inhibition of TC-PTP
T2 sequence (P17706 whole entry): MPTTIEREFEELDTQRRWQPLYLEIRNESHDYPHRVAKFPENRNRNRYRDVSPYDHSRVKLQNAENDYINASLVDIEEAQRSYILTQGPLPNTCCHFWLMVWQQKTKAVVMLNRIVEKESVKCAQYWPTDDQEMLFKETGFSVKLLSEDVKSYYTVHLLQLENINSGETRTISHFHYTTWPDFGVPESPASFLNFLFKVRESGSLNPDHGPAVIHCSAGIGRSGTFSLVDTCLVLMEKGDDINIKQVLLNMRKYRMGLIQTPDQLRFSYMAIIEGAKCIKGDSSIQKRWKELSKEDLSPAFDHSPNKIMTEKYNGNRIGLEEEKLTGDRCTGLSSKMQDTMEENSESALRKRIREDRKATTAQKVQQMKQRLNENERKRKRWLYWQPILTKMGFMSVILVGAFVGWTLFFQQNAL
Procedure, shortened: (§4)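 Commercial LAR-D1 (membrane-proximal catalytic domain) and TC-PTP, each at 33 U/mL. Run at 37 °C in 100 mM Hepes, 5 mM EDTA, pH 7.0. Inhibitor in DMSO preincubated 10 min before 2 mM pNPP (final) added. After 3 min, quenched with NaOH and A405 read. IC50 from a range of inhibitor concentrations.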

[8] = target: T3, Tyrosine-protein phosphatase 1 (Saccharomyces cerevisiae S288c, UniProt P25044); assay: Inhibition of yeast PTP1
T3 sequence (P25044 whole entry): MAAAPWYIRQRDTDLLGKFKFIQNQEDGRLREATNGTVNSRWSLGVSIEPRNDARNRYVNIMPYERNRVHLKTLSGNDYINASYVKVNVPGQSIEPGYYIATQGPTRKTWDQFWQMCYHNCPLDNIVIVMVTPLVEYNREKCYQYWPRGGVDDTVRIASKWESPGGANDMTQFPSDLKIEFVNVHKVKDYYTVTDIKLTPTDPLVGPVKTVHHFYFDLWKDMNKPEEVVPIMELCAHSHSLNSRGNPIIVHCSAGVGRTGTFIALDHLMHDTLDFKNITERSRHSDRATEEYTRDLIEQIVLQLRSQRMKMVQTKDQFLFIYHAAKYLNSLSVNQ
Procedure, shortened: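 Yeast PTPase YPTP1 at 30 ng/mL. pNPP hydrolysis at 37 °C, pH 7.0 Hepes/EDTA buffer, 10 min inhibitor preincubation, 2 mM pNPP final, 3 min reaction, NaOH stop, A405. IC50 derived from activity across inhibitor concentrations.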

[9] = target: Tyrosine-protein phosphatase non-receptor type 6 (Homo sapiens, UniProt P29350); assay: Inhibition of SHP-1 catalytic domain; procedure, shortened: as §1
[10] = Inhibition of LAR-D1; parameters: species or system Homo sapiens; procedure, shortened: as §4
[11] = system: Mus musculus; assay: Effect on body weight in HFD-fed C57BL/6J Jms Slc DIO mouse at 5 g/kg of diet after 28 days; format: functional; procedure, shortened: as §3
[12] = system: Mus musculus; assay: Effect on adipose epididymal tissue weight in HFD-fed C57BL/6J Jms Slc DIO mouse at 5 g/kg of diet after 28 days; format: functional; procedure, shortened: as §3
[13] = system: Mus musculus; assay: Effect on adipose retroperitoneal tissue weight in HFD-fed C57BL/6J Jms Slc DIO mouse at 5 g/kg of diet after 28 days; format: functional; procedure, shortened: as §3

Chain of Tyrosine-protein phosphatase non-receptor type 6 (P29350 whole entry, the tested form may be a part): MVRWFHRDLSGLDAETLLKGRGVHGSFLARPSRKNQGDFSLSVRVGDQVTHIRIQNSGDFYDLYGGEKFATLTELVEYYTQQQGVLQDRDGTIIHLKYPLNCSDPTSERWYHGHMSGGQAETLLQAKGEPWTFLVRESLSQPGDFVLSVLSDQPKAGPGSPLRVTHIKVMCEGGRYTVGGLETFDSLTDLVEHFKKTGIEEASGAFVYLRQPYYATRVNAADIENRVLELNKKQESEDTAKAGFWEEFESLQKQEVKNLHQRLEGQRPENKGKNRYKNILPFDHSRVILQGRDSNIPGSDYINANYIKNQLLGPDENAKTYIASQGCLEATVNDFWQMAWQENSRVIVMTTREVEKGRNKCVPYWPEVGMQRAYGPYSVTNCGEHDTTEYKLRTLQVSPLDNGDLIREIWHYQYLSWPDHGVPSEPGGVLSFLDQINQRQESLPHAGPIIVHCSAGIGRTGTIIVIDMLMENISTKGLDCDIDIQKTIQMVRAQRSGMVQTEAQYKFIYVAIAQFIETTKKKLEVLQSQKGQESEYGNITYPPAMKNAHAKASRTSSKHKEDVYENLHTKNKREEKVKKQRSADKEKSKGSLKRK

`O=C(O)c1cc(-c2ccccc2)cc(-c2ccccc2)c1O` gave an IC50 [1] of 84 µM.
Compound `O=C(O)c1cc(Cc2ccccc2)ccc1O` has an IC50 [1] of 1180 µM.
`O=C(O)c1cc(Br)cc(Cc2ccccc2)c1O` gave an IC50 [1] of 148 µM.
With `O=C(O)c1cc(-c2ccccc2)ccc1O` the IC50 [1] was 1280 µM.
Compound `O=C(O)c1cc(Cc2cc(C(=O)O)c(O)c(-c3ccccc3)c2)cc(-c2ccccc2)c1O` has an Activity [2] of 129 mg/dL, an Activity [3] of 1.03 g and an Activity [4] of 42 mg/dL. For the same compound, the Activity [5] was 300 mg/dL and the Activity [6] was 0.24 mEq/L.
With `O=C(O)c1cc(F)ccc1O` the IC50 [1] was > 1000 µM.
`O=C(O)c1cc(F)cc(Cc2cc(F)cc(C(=O)O)c2O)c1O` showed an IC50 [1] of 215 µM.
For `O=C(O)c1cc2ccccc2cc1O`, the IC50 [1] was > 1000 µM.
For `O=C(O)c1ccc2ccccc2c1O` [CARBOXYNAPHTHOL], the IC50 [1] was 850 µM.
In the case of `O=C(O)c1cc(Cc2ccccc2)cc(-c2ccccc2)c1O`, the IC50 [7] is reported as 540 µM, the IC50 [8] is reported as 271 µM and the IC50 [1] is reported as 65 µM. The IC50 [9] was 129 µM and the IC50 [10] was > 2000 µM.
`O=C(O)c1cc(-c2ccccc2)cc(Cc2cc(-c3ccccc3)cc(C(=O)O)c2O)c1O` gave an IC50 [7] of 156 µM, a Ki [7] of 89 µM and an Activity [2] of 133 mg/dL. It also gave an IC50 [8] of 86 µM, an Activity [11] of 28.9 g and an Activity [12] of 0.83 g. For the same compound, the IC50 [1] was 19 µM, the Ki [1] was 6.5 µM and the Activity [3] was 1.07 g. It also gave an IC50 [9] of 37 µM, a Ki [9] of 9.7 µM and an Activity [13] of 0.26 g. The Activity [4] was 48 mg/dL, the IC50 [10] was > 2000 µM and the Activity [5] was 280 mg/dL. For the same compound, the Activity [6] was 0.14 mEq/L.
`O=C(O)c1cc(-c2ccco2)cc(Cc2cc(-c3ccco3)cc(C(=O)O)c2O)c1O` showed an IC50 [1] of 67 µM.
`O=C(O)c1cccc(-c2ccccc2)c1O` showed an IC50 [1] of 859 µM.
In the case of `O=Cc1ccc(O)c(C(=O)O)c1`, the IC50 [1] is reported as > 1000 µM.
Work on `O=C(O)c1cccc(Cc2ccccc2)c1O` yielded an IC50 [1] of 403 µM.
`O=C(O)c1cc(-c2ccccc2)cc(Cc2ccccc2)c1O` gave an IC50 [1] of 57 µM.
For `O=C(O)c1cc(Br)cc(Cc2cc(Br)cc(C(=O)O)c2O)c1O`, the IC50 [1] was 149 µM.
For `O=C(O)c1cc(-c2ccccc2)cc(Br)c1O`, the IC50 [1] was 351 µM.
For `O=C(O)c1cc(Cc2ccccc2)cc(Br)c1O`, the IC50 [1] was 153 µM.
With `O=C(O)c1cc(Cc2ccccc2)cc(Cc2ccccc2)c1O` the IC50 [1] was 91 µM.
In the case of `O=C(O)c1cc(-c2cccs2)cc(Cc2cc(-c3cccs3)cc(C(=O)O)c2O)c1O`, the IC50 [1] is reported as 27 µM.
In the case of `O=C(O)c1cccc(Br)c1O`, the IC50 [1] is reported as > 1000 µM.
`O=Cc1cc(C(=O)O)c(O)c(C2CCCO2)c1` (stereo not drawn) showed an IC50 [1] of 380 µM.
For `O=C(O)Cc1cc(O)c(CC(=O)O)cc1O`, the IC50 [1] was > 1000 µM.
With `O=C(O)c1cc(S(=O)(=O)O)ccc1O` [SULFOSALICYLIC] the IC50 [1] was > 1000 µM.
